In ChEMBL document CHEMBL1122345, “Antihypertensive agents: angiotensin converting enzyme inhibitors. 1-[3-(Acylthio)-3-aroylpropionyl]-L-prolines” (J Med Chem, 1983):

How the values were obtained:
[1] = target: T1, Angiotensin-converting enzyme (Rattus norvegicus) (UniProt P47820); experiment: (§1) Change in mean arterial blood pressure (MABP) after 20 mg/kg (po) dosage in Aorta-Coated renal hypertensive rat at 0.5 h; type: functional, organism-based; parameters: dose 20 mg/kg
T1 sequence (whole entry): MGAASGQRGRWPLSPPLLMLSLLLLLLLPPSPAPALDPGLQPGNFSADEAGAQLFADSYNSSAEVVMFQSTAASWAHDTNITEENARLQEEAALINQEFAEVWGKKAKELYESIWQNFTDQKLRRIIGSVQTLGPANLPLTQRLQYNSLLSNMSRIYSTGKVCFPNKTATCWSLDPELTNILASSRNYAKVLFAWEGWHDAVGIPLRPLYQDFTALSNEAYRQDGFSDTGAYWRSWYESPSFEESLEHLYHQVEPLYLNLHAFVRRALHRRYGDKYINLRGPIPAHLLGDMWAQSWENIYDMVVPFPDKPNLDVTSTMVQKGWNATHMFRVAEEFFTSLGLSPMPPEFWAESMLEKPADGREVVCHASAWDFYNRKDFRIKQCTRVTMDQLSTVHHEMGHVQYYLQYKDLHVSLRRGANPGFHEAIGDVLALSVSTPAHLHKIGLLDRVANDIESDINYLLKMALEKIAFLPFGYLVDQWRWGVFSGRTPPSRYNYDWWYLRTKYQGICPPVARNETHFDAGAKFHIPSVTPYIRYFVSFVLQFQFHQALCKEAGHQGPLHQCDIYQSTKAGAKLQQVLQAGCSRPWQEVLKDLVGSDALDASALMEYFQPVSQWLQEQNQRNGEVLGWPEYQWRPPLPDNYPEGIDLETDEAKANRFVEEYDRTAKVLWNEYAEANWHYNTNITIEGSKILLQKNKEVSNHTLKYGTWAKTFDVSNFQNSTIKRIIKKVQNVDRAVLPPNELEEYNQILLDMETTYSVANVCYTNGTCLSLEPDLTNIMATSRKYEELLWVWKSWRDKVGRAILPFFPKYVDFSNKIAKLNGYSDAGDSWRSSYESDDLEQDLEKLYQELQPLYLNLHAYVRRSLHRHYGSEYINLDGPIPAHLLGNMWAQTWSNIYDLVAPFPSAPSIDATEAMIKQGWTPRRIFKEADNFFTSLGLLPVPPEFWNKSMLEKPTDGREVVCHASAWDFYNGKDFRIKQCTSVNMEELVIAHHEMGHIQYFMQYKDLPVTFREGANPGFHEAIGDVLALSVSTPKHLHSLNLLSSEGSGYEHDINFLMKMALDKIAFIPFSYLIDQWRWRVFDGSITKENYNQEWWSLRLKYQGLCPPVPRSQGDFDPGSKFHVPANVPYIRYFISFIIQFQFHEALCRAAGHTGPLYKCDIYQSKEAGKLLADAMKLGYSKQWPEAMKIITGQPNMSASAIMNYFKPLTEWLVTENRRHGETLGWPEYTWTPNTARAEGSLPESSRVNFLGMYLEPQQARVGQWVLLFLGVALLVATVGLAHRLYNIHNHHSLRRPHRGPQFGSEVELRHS
Procedure, shortened: (§2)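 Oral gavage to conscious, unrestrained rats made hypertensive by complete aortic ligation between the renal artery origins; only rats with MABP ≥150 mmHg on days 4–6 after coarctation used. Vehicle: ethanol, polyethylene glycol, Tween-80, diluted with saline. Direct arterial pressure via indwelling carotid cannula implanted 24 h earlier; change vs vehicle controls, means ± standard error, unpaired Student's t test.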

[2] = target: T1, Angiotensin-converting enzyme (Rattus norvegicus); experiment: Change in mean arterial blood pressure (MABP) after 20 mg/kg (po) dosage in Aorta-Coated renal hypertensive rat at 2.0 h; type: functional, organism-based; parameters: dose 20 mg/kg; procedure, shortened: as §2
Rattus norvegicus = experiment: as §1; type: functional; procedure, shortened: as §2

SMILES	Delta MABP [1]	Delta MABP [2]	Delta MABP (Rattus norvegicus)
CC(=O)SC(CC(=O)N1CCCC1C(=O)O)C(=O)c1ccc(F)cc1 (stereo not given)	-15.8 mmHg	-14.7 mmHg	–
O=C(SC(CC(=O)N1CCCC1C(=O)O)C(=O)c1cccc(F)c1)c1ccccc1 (stereo not given)	-41 mmHg	3.75 mmHg	–
CC(=O)SC(CC(=O)N1CCCC1C(=O)O)C(=O)c1ccc(Cl)cc1 (stereo not given)	–	-11.7 mmHg	-17.33 mmHg
C[C@H](CS)C(=O)N1CCC[C@H]1C(=O)O	-27.7 mmHg	-21.7 mmHg	–
CC(=O)SC(CC(=O)N1CCCC1C(=O)O)C(=O)c1ccc(Br)cc1 (stereo not given)	-18.3 mmHg	-10.4 mmHg	–
CC(=O)SC(CC(=O)N1CCCC1C(=O)O)C(=O)c1ccccc1 (stereo not given)	–	-5.25 mmHg	-19.2 mmHg
O=C(SC(CC(=O)N1CCCC1C(=O)O)C(=O)c1ccc(F)cc1)c1ccccc1 (stereo not given)	-12 mmHg	-6.5 mmHg	–
CC(=O)S[C@H](C(=O)c1cccc(F)c1)[C@@H](C)C(=O)N1CCC[C@H]1C(=O)O	-24.8 mmHg	-28 mmHg	–
CC(=O)S[C@H](C(=O)c1ccccc1)[C@@H](C)C(=O)N1CCC[C@H]1C(=O)O	-23 mmHg	-23.2 mmHg	–
CC(=O)SC(CC(=O)N1CCCC1C(=O)O)C(=O)c1ccc(C(C)(C)C)cc1 (stereo not given)	-30 mmHg	-19.2 mmHg	–
CC(=O)SC(CC(=O)N1CCCC1C(=O)O)C(=O)c1ccc2ccccc2c1 (stereo not given)	-17.3 mmHg	-6.67 mmHg	–
CC(=O)SC(CC(=O)N1CCCC1C(=O)O)C(=O)c1ccc2c(c1)CCC2 (stereo not given)	-18.5 mmHg	-30 mmHg	–
CC(=O)SC(CC(=O)N1CCCC1C(=O)O)C(=O)c1cccc(C(F)(F)F)c1 (stereo not given)	-17.5 mmHg	-0.83 mmHg	–
COc1ccc(C(=O)C(CC(=O)N2CCCC2C(=O)O)SC(C)=O)cc1F (stereo not given)	-12.7 mmHg	-11 mmHg	–
O=C(SC(CC(=O)N1CCCC1C(=O)O)C(=O)c1ccccc1)c1ccccc1 (stereo not given)	-1 mmHg	-22.7 mmHg	–
CC(=O)SC(CC(=O)N1CCCC1C(=O)O)C(=O)c1cccc(F)c1 (stereo not given)	-17 mmHg	-5.43 mmHg	–
CC(=O)S[C@@H](C(=O)c1ccccc1)[C@@H](C)C(=O)N1CCC[C@H]1C(=O)O	-22.4 mmHg	-17.1 mmHg	–
O=C(SC(CC(=O)N1CCCC1C(=O)O)C(=O)c1ccc(Br)cc1)c1ccccc1 (stereo not given)	-10 mmHg	-14.3 mmHg	–
CC(=O)SC(C(=O)c1ccc(Cl)cc1)C(C)C(=O)N1CCCC1C(=O)O (stereo not given)	-24 mmHg	-30.5 mmHg	–
CC(=O)S[C@@H](C(=O)c1ccc(Br)cc1)[C@@H](C)C(=O)N1CCC[C@H]1C(=O)O	-27.1 mmHg	-31.3 mmHg	–
O=C(c1ccc(Br)cc1)C(S)CC(=O)N1CCCC1C(=O)O (stereo not given)	-8.8 mmHg	-12 mmHg	–
CC(=O)S[C@@H](C(=O)c1cccc(F)c1)[C@@H](C)C(=O)N1CCC[C@H]1C(=O)O	-17.5 mmHg	–	–
CC(=O)S[C@H](C(=O)c1ccc(Br)cc1)[C@@H](C)C(=O)N1CCC[C@H]1C(=O)O	-23.5 mmHg	-26.7 mmHg	–
